SUMO1 PPI mod: SUMO1-SIM interaction modulation; P63165; SUMO1 binding to a labelled peptide, TR-FRET, 1 h; inhibition, % at 20 µM; 0.33% of 360,000 active; AID 602429; in the data active = inhibition above about 37%
Target sequence (P63165 whole entry, looked up): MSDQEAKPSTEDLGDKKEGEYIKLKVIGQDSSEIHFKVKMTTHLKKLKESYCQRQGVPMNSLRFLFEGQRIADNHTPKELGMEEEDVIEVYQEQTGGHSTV
STEP inh: STEP (human) phosphatase inhibition | P54829 | recombinant STEP, OMFP fluorogenic substrate, fluorescence | inhibition, % at 20 µM | 0.25% of 360,000 active | AID 588621;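 active = inhibition at 20 µM, scaled per plate between control wells, above about 37%, limit read from the data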;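 note: 0% = DMSO with enzyme and substrate and 100% = substrate only without enzyme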
Target sequence (P54829 whole entry, looked up): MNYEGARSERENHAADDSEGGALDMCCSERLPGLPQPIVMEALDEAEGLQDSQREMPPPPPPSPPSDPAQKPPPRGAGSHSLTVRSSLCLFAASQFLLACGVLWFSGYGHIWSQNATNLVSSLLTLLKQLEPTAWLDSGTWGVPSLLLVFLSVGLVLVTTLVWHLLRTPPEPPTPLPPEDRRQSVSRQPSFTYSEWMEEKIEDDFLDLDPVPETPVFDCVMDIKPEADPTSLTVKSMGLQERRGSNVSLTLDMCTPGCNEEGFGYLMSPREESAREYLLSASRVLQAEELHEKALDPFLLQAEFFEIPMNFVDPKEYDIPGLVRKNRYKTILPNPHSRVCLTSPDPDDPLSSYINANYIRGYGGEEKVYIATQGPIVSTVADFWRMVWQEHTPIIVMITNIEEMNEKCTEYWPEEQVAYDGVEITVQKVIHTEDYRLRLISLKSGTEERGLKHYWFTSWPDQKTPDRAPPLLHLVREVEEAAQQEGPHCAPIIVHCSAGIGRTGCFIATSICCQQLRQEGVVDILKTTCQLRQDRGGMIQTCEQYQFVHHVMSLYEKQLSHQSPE
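Test system: STEP tyrosine phosphatase / Reagent: OMFP at 25 µM / Doses: 20 µM, 1% DMSO / Read-out: percent inhibition scaled to no-enzyme and uninhibited-enzyme controls, plate-pattern corrected / Detection: FITC-channel fluorescence of OMFP product / Medium: Bis-Tris buffer pH 6.0, 2.5 mM DTT, 0.005% Tween 20 / Schedule: 20 min at room temperature, dark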
DNMT1 inh: DNMT1 (human) enzyme inhibition; DNMT1 molecular beacon, Hinp1I cleavage, fluorescence; 0.83% of 360,000 active; P26358; inhibition (reported as % activation of signal), % at 10 µM; in the data active = inhibition above about 50%
LMPTP block: LMPTP (human) inhibition; inhibition, % at 20 µM; 0.22% of 360,000 active; AID 651560; recombinant LMPTP-A, OMFP fluorogenic substrate, fluorescence intensity;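 active = compounds that cut the enzyme signal by at least half of the control window in the single-dose screen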;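 note: plate controls were DMSO wells with enzyme plus substrate for no effect and substrate without enzyme for full effect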
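Test system: LMPTP-A phosphatase enzyme; input: 0.625 nM LMPTP-A final; reagent: OMFP substrate, 400 µM final; compound dosing: 20 µM single dose, 3% DMSO; incubation: 50 min dark incubation at room temperature; measured by: endpoint fluorescence intensity from OMFP dephosphorylation; measure: % inhibition relative to no-enzyme and uninhibited control wells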
Casp6 inh: caspase-6 (human) enzyme inhibition; P55212; purified caspase-6, Z-VEID-R110 cleavage fluorescence; inhibition, % at 12.5 µM; 0.53% of 350,000 active;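 active = mean inhibition across replicates at least about 35%, with every replicate also reaching that limit, limit read from the data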;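 note: 0% = median of neutral control wells and 100% = no fluorescence left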
Scp1 inh: blocks human Scp-1 phosphatase activity. Recombinant Scp1, phosphopeptide, malachite green phosphate absorbance. inhibition, % at 20 µM. AID 493091. 0.88% of 340,000 active;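 active = inhibition above about 50% at 20 µM, limit read from the data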;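 note: plate controls were DMSO wells with enzyme for no effect and wells lacking enzyme for full effect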
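Times: enzyme reaction 45 min at room temperature, colour 5 min, stabilisation 30 min. Material: SCP-1 catalytic fragment, aa 76-261. Medium: Acidic Tris acetate buffer with magnesium and detergent. Signal: colorimetric free-phosphate detection, absorbance 630 nm. Read-out basis: % inhibition of SCP-1 phosphate liberation. Reagent: Phosphorylated 17-residue peptide substrate.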
DNMT1 interf DR: shows spectral interference in the DNMT1 beacon assay; shares compounds with DNMT1 inh; molecular beacon fluorescence, spectral interference counter-screen; IC50, µM; 200 tested, under 10 active; call rule not given here
DNMT1 inh conf: DNMT1 inhibition confirmation, single concentration | shares compounds with DNMT1 inh | DNMT1 molecular beacon HinP1I cleavage, fluorescence | inhibition, % at 10 µM | 8% of 2,300 active;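 active = average inhibition of at least 30% in the single-concentration confirmation test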
DNMT1 interf: beacon fluorescence artifact counter-screen; shares compounds with DNMT1 inh; DNMT1 molecular beacon spectral interference counterscreen, fluorescence 485/520; activation (fluorescence interference), % at 10 µM; 1% of 2,300 active; AID 602387;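 active = activation of at least 30% at 10 µM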;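 note: DNMT1 catalytic domain with a HinP1I cleavage step and a FAM/dabcyl DNA beacon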
Starred values were filed as active, the others as inactive; x = not tested or not shown. In the library only some 1.7% were active in any assay of this set; here they are far more common.

SMILES	SUMO1 PPI mod	STEP inh	DNMT1 inh	LMPTP block	Casp6 inh	Scp1 inh	DNMT1 inh conf	DNMT1 interf	others
COc1ccc(C(=O)CSc2nnc(-c3ccco3)c(-c3ccco3)n2)cc1	16	5	76*	33	0	87*	4	4
Cc1ccc(-c2cc(C(=O)Nc3ccc(S(=O)(=O)N4CC(C)OC(C)C4)cc3)[nH]n2)c(O)c1 (stereo not given)	7	7	124*	26	-1	-7	4	0
CCCC1=NN2C(=N)/C(=C\c3ccc(SCc4ccco4)o3)C(=O)N=C2S1	50*	16	105*	51*	x	81*	14	-1
CSc1nc(N)nc(C(C)C)n1	-3	-2	3	-2	1	-11	x	x
O=C1NN(c2ccccc2)C(=O)/C1=C/c1coc2ccccc2c1=O	3	7	-9	0	x	-4	x	x
Cc1ccc2oc(-c3ccc(C)c(NC(=O)Cc4cccs4)c3)nc2c1	4	-1	52*	-1	x	-4	2	0
O=C(COC(=O)c1ccco1)Nc1nc2c(F)c(F)c(F)cc2s1	2	4	-2	23	x	28	x	x
Cn1nc(C(C)(C)C)cc1C(=O)Sc1cccc(Br)c1	1	4	4	2	7	-7	x	x
CC(C)(C)c1ccc(OCC(=O)Nc2ccc(-c3nc4cccnc4o3)cc2)cc1	3	0	55*	6	x	18	0	2
COc1cc(/C=C2/C(=O)N(c3ccc(Br)cc3)N=C2C)cc(OC)c1OC	10	1	-11	3	1	-10	x	x
Cc1sc2nc3n(c(=O)c2c1C)CCCS3	0	5	-1	0	x	-4	x	x
Nc1nccc(SCc2ccc(Cl)cc2Cl)n1	4	-2	-9	0	4	-2	x	x
Cc1ccc(-c2cc(NC(=O)c3ccccc3)on2)cc1	20	-2	2	0	-2	-5	x	x
O=C(N/N=C/C=C/c1ccccc1[N+](=O)[O-])c1ccncc1	-23	2	-1	-1	2	-4	x	x
COc1ccc(S(=O)(=O)N2CCc3ccccc32)cc1C(=O)OCC(=O)c1c(N)n(C)c(=O)n(C)c1=O	0	-1	-5	0	0	-7	x	x
CCC(CCCO)CCC[C@H](C)CCC1OCCO1 (stereo not given in full)	-4	-1	59*	-1	x	-2	1	5
O=C(O)CCC(=O)Nc1sc2c(c1C(=O)Nc1cccc3ccccc13)CCCCC2	9	-4	-27	0	x	44	x	x
Cc1csc2ncc(C(=O)N3CCc4ccccc43)c(=O)n12	-7	-2	7	-1	1	-4	x	x
CCN(CC)CCn1c2ccccc2c2cnc(N)c(C#N)c21	1	-1	61*	-1	x	0	38*	3	DNMT1 interf DR=>99
Cn1c(SCC(=O)NCc2ccc(F)cc2)nc2ccccc21	1	8	-1	-1	x	0	x	x
Cc1c(CC(=O)O)c(=O)oc2c(C)c(OCc3ccc(F)cc3F)ccc12	0	4	1	1	1	28	x	x
c1ccc2sc(-c3ccc4c(c3)OCO4)nc2c1	-13	3	0	3	x	-2	x	x
CCOc1ccc(C=NNc2ccc(S(=O)(=O)Nc3ccccc3C(=O)O)cc2[N+](=O)[O-])cc1	110*	36	85*	97*	23	45	102*	-8	DNMT1 interf DR=>99
Cc1nn(-c2ccccc2)c(Cl)c1/C=N/Nc1ccc(S(=O)(=O)Nc2ccccc2C(=O)O)cc1[N+](=O)[O-]	21	8	100*	43	x	0	82*	-10	DNMT1 interf DR=>99
O=C(/C=C/c1ccc(Br)cc1)c1ccc(NC(=O)c2ccco2)cc1	2	6	88*	39	x	22	1	-5
SMILES	SUMO1 PPI mod	STEP inh	DNMT1 inh	LMPTP block	Casp6 inh	Scp1 inh	DNMT1 inh conf	DNMT1 interf	others
CCOCCCNC(=O)C1CCN(S(=O)(=O)N2CCCC2)CC1	1	-2	72*	1	0	-6	3	4
O=C1/C(=C/c2ccco2)Oc2c1ccc(O)c2CN1CCCCC1	0	1	79*	16	x	14	15	11
C=CCC[C@@H](Cc1ccc(F)cc1)C(=O)O[C@H](CNC(=O)[C@@H](CC=C)CC(=O)N[C@H](CO)Cc1ccccc1)c1ccccc1	0	3	83*	0	-2	-6	0	3
O=S(=O)(c1ccc(F)cc1)N1CCN(c2ncccn2)CC1	-1	-1	-2	-1	-2	-1	x	x
NS(=O)(=O)c1ccc(NC(=O)c2cccc(N3C(=O)c4ccccc4C3=O)c2)cc1	94*	38	55*	38	0	6	8	2
COc1ccc(N(C(=O)Cn2nnc(-c3ccccc3F)n2)C(C(=O)NCC2CCCO2)c2ccc(Cl)cc2)cc1 (stereo not given)	3	0	53*	1	5	-4	3	1
O=C(N/N=C/c1ccc([N+](=O)[O-])o1)c1cc2ccccc2o1	-38	5	13	4	15	23	x	x
S=C(Nc1ccc(Cl)cc1)Nc1cccc2cnccc12	-2	-2	-32	6	2	-5	x	x
Cc1cc(NC(=O)Cc2cccs2)no1	8	9	111*	55*	x	84*	3	-6
CCOc1cccc(=O)c2c(C)n(Cc3ccccc3)c(C)c12	-1	0	-3	-2	2	-7	x	x
COc1ccc2nc(N3C(=O)/C(=C/c4ccc(Cl)cc4)NC3=S)sc2c1	29	11	100*	27	x	1	1	-4
Cc1cccc(NC(=O)c2cc3c(=O)n4ccccc4nc3n(CC(C)C)c2=N)c1	-1	1	62*	1	-3	9	1	2
